≈ marks a conversion by molar mass, not a printed value.
Tests used:
Type in all cases: functional
[1] = tested on: Ogataea angusta; assay: Antifungal activity against Hansenula polymorpha MC1 with met2 cys1 genotype by agar dilution method
Outline: (§1)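 H. polymorpha strains were tested by agar dilution on rich YPD agar at 37 °C. Compound stocks in 96% EtOH were mixed into the medium to give […]. Cells were suspended in water, serially diluted to 10^9, 10^7, 10^5 and 10^3 cells/ml, and applied to the agar with a metal replicator. MIC was read from growth.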

[2] = tested on: Ogataea angusta; assay: Antifungal activity against Hansenula polymorpha CRD2 with leu2 CDR2 genotype by agar dilution method; outline: as §1
[3] = tested on: Ogataea angusta; assay: Antifungal activity against Hansenula polymorpha R3 with rgh3 genotype by agar dilution method; outline: as §1
[4] = tested on: Saccharomyces cerevisiae; assay: Antifungal activity against diploid Saccharomyces cerevisiae PV-2 by agar dilution method
Outline: (§2)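 MICs by agar dilution on rich YPD medium. Compounds were added from 96% EtOH stocks to give final agar concentrations of 20 to 50 (units as printed in the source). Cells were suspended in water, serially diluted to 10^9, 10^7, 10^5 and 10^3 cells/ml, and spotted onto agar with a metal replicator. Incubation was at 37 °C for H. polymorpha and 30 °C for S. cerevisiae.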

[5] = tested on: Ogataea angusta; assay: Antifungal activity against Hansenula polymorpha D22 with arg1/arg1 ade1/ADE1 leu2/leu2 URA3/ura3 CYS1/cys1 genotype by agar dilution method; outline: as §1
[6] = tested on: Ogataea angusta; assay: Antifungal activity against Hansenula polymorpha WT2 with ade1 met6 genotype by agar dilution method; outline: as §1
[7] = tested on: Saccharomyces cerevisiae; assay: Antifungal activity against haploid Saccharomyces cerevisiae YSH1170 by agar dilution method
Outline: (§3)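 S. cerevisiae and K. lactis strains were tested by agar dilution on rich YPD agar at 30 °C. Compound stocks in 96% EtOH were added to the medium to give […]. Cells were suspended in water, serially diluted to 10^9–10^3 cells/ml, and plated with a metal replicator. MIC was read from growth.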

[8] = tested on: Ogataea angusta; assay: Antifungal activity against Hansenula polymorpha CTA1 with leu2 cat1 genotype by agar dilution method; outline: as §2
[9] = tested on: Kluyveromyces lactis; assay: Antifungal activity against Kluyveromyces lactis 2-19B with MATalpha ura lys arg genotype by agar dilution method; outline: as §3
[10] = tested on: Saccharomyces cerevisiae; assay: Antifungal activity against diploid Saccharomyces cerevisiae PV-3 by agar dilution method; outline: as §2
[11] = tested on: Kluyveromyces lactis; assay: Antifungal activity against Kluyveromyces lactis 2-18B with MATalpha metA1 ura3 leu2 genotype by agar dilution method; outline: as §3
[12] = tested on: Saccharomyces cerevisiae; assay: Antifungal activity against haploid Saccharomyces cerevisiae 10560-6B by agar dilution method; outline: as §3
[13] = tested on: Saccharomyces cerevisiae; assay: Antifungal activity against diploid Saccharomyces cerevisiae 29a by agar dilution method; outline: as §3
[14] = tested on: Ogataea angusta; assay: Antifungal activity against Hansenula polymorpha CD3 with ade1 leu2 cds3 genotype by agar dilution method; outline: as §1
[15] = tested on: Saccharomyces cerevisiae; assay: Antifungal activity against haploid Saccharomyces cerevisiae 2180 by agar dilution method; outline: as §3
[16] = tested on: Ogataea angusta; assay: Antifungal activity against Hansenula polymorpha M4 with met4 genotype by agar dilution method; outline: as §1
[17] = tested on: Ogataea angusta; assay: Antifungal activity against Hansenula polymorpha AS1 with arg1 gsh2delta genotype by agar dilution method; outline: as §1
[18] = tested on: Kluyveromyces lactis; assay: Antifungal activity against Kluyveromyces lactis 1-6A with MATalpha uraA lys arg genotype by agar dilution method; outline: as §3
[19] = tested on: Saccharomyces cerevisiae; assay: Antifungal activity against haploid Saccharomyces cerevisiae YSH1171 by agar dilution method; outline: as §3
[20] = tested on: Ogataea angusta; assay: Antifungal activity against Hansenula polymorpha AU05 with ade3 ura3 genotype by agar dilution method; outline: as §1
[21] = tested on: Ogataea angusta; assay: Antifungal activity against Hansenula polymorpha CD1 with ade1 leu2 cds1 genotype by agar dilution method; outline: as §1
[22] = tested on: Saccharomyces cerevisiae; assay: Antifungal activity against haploid Saccharomyces cerevisiae FY4 by agar dilution method; outline: as §3
[23] = tested on: Saccharomyces cerevisiae; assay: Antifungal activity against haploid Saccharomyces cerevisiae D3C by agar dilution method; outline: as §2
[24] = tested on: Ogataea angusta; assay: Antifungal activity against Hansenula polymorpha 2a with arg1 leu2 ura3 cys1 genotype by agar dilution method; outline: as §1
[25] = tested on: Ogataea angusta; assay: Antifungal activity against Hansenula polymorpha M2 with met2 genotype by agar dilution method; outline: as §1
[26] = tested on: Saccharomyces cerevisiae; assay: Antifungal activity against diploid Saccharomyces cerevisiae 1a by agar dilution method; outline: as §3
[27] = tested on: Ogataea angusta; assay: Antifungal activity against Hansenula polymorpha 2b with arg1 ade1 leu2 genotype by agar dilution method; outline: as §1
[28] = tested on: Ogataea angusta; assay: Antifungal activity against Hansenula polymorpha WT1 with ade1 ura3 genotype by agar dilution method; outline: as §1
[29] = tested on: Saccharomyces cerevisiae; assay: Antifungal activity against haploid Saccharomyces cerevisiae 1169 by agar dilution method; outline: as §3
[30] = tested on: Saccharomyces cerevisiae; assay: Antifungal activity against haploid Saccharomyces cerevisiae 1S by agar dilution method; outline: as §3
[31] = tested on: Ogataea angusta; assay: Antifungal activity against Hansenula polymorpha CD2 with ade1 leu2 cds2 genotype by agar dilution method; outline: as §1
[32] = tested on: Saccharomyces cerevisiae; assay: Antifungal activity against haploid Saccharomyces cerevisiae Sigma 1278b by agar dilution method; outline: as §3
[33] = tested on: Ogataea angusta; assay: Antifungal activity against Hansenula polymorpha WA1 with ade1 leu2 gsh1 genotype by agar dilution method; outline: as §2

Compound | MIC [1] [µg/mL] | MIC [2] [µg/mL] | MIC [3] [µg/mL] | MIC [5] [µg/mL] | MIC [6] [µg/mL] | MIC [7] [µg/mL] | MIC [9] [µg/mL] | MIC [11] [µg/mL] | MIC [12] [µg/mL] | MIC [13] [µg/mL] | MIC [14] [µg/mL] | MIC [15] [µg/mL] | MIC [16] [µg/mL] | MIC [17] [µg/mL] | MIC [18] [µg/mL] | MIC [19] [µg/mL] | MIC [20] [µg/mL] | MIC [21] [µg/mL] | MIC [22] [µg/mL] | MIC [24] [µg/mL] | further results
O=C(/C=C/c1cccc(O)c1)c1ccc(Cl)cc1 | < 20 | < 20 | < 20 | < 20 | < 20 | 15 (≈ 58 µM) | < 20 | < 20 | 15 (≈ 58 µM) | 25 (≈ 96.6 µM) | < 20 | 16 (≈ 61.8 µM) | 25 (≈ 96.6 µM) | < 20 | < 20 | 18 (≈ 69.6 µM) | 25 (≈ 96.6 µM) | < 20 | 18 (≈ 69.6 µM) | < 20 | MIC [4]: 18 µg/mL (≈ 69.6 µM); MIC [8]: 25 µg/mL (≈ 96.6 µM); MIC [10]: 15 µg/mL (≈ 58 µM); MIC [23]: 20 µg/mL (≈ 77.3 µM); MIC [25]: 25 µg/mL (≈ 96.6 µM); MIC [26]: 20 µg/mL (≈ 77.3 µM); MIC [27]: 25 µg/mL (≈ 96.6 µM); MIC [28]: 25 µg/mL (≈ 96.6 µM); MIC [29]: 20 µg/mL (≈ 77.3 µM); MIC [30]: 20 µg/mL (≈ 77.3 µM); MIC [31]: < 20 µg/mL; MIC [32]: 15 µg/mL (≈ 58 µM)
COc1ccc(/C=C/C(=O)c2ccccc2)cc1O | 30 (≈ 118 µM) | > 40 | > 40 | > 40 | > 40 | 35 (≈ 138 µM) | 25 (≈ 98.3 µM) | 25 (≈ 98.3 µM) | > 40 | > 40 | > 40 | > 40 | > 40 | 30 (≈ 118 µM) | 25 (≈ 98.3 µM) | > 40 | > 40 | > 40 | > 40 | 30 (≈ 118 µM) | MIC [33]: 30 µg/mL (≈ 118 µM); MIC [25]: > 40 µg/mL; MIC [26]: > 40 µg/mL; MIC [27]: > 40 µg/mL; MIC [28]: > 40 µg/mL; MIC [29]: > 40 µg/mL; MIC [30]: > 40 µg/mL; MIC [31]: > 40 µg/mL; MIC [32]: > 40 µg/mL
O=C(/C=C/c1ccc(O)cc1)c1ccc(Cl)cc1 | 30 (≈ 116 µM) | 40 (≈ 155 µM) | 40 (≈ 155 µM) | > 40 | > 40 | > 40 | 35 (≈ 135 µM) | 35 (≈ 135 µM) | > 40 | > 40 | > 40 | > 40 | > 40 | 30 (≈ 116 µM) | > 40 | > 40 | > 40 | > 40 | > 40 | 35 (≈ 135 µM) | MIC [4]: 35 µg/mL (≈ 135 µM); MIC [10]: 35 µg/mL (≈ 135 µM); MIC [33]: 30 µg/mL (≈ 116 µM); MIC [25]: > 40 µg/mL; MIC [26]: 35 µg/mL (≈ 135 µM); MIC [27]: > 40 µg/mL; MIC [28]: > 40 µg/mL; MIC [29]: > 40 µg/mL; MIC [30]: > 40 µg/mL; MIC [31]: > 40 µg/mL; MIC [32]: > 40 µg/mL

From ChEMBL document CHEMBL1158182, “Antifungal activity of chalcones: a mechanistic study using various yeast strains” (Eur J Med Chem, 2008)
